High-throughput results: PubChem BioAssay, several laboratories
This is a sample that favours compounds with a hit; in the whole collection about 3.8% have one here.
V-ATPase pHluor: yeast V-ATPase proton transport regulation by pHLuorin. S. cerevisiae, pHLuorin cytosolic pH fluorescence. response, % at 10 µM. 0.37% of 350,000 active; in the data active = response mostly above about 7.3%, no sharp cut-off; inactive = mostly below about 5.4%; note: actives read high
Granule exo inh: blocks lytic granule exocytosis | TALL-104 LAMP-1 surface exposure, flow cytometry; cells stimulated with thapsigargin and PMA | inhibition, % at 10 µM | 0.66% of 360,000 active | AID 651702;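 active = inhibition above about 55%, limit read from the data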
T cell modulator: T cell immune modulation candidate; 2C CD8+ T cell-vesicle binding, flow cytometry; stronger effect = lower value; response (vesicle binding), % at 7 µM; 0.068% of 330,000 active;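 active = response, share of CD8 T cells binding vesicles, and their 90th percentile fluorescence all below set limits, cut at about 80% in these data, passing the limit was not always enough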;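 note: values below 100% mean blocked vesicle binding to the CD8+ T cells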
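Assay system: 2C TCR transgenic mouse naive CD8+ T cells, MACS-purified | Read-out: CD8+ gate FL2 mean fluorescence as % of same-row positive control | Signal: High-throughput flow cytometry with anti-B7-1 and anti-CD8 staining | Timing: Binding step 1.5 h, 37 °C, antibody labelling 20 min, ice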
B2AR ag: agonists of human beta-2 adrenergic receptor inducing internalization; response, % (no concentration beside the values); 0.43% of 340,000 active; Am2.2-beta2AR cells, FAP receptor internalization, flow cytometry;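 active = response above a set limit, near 3 SD of response in nonfluorescent compounds, cut at about 42% in these data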
Target sequence (P07550 whole entry, looked up): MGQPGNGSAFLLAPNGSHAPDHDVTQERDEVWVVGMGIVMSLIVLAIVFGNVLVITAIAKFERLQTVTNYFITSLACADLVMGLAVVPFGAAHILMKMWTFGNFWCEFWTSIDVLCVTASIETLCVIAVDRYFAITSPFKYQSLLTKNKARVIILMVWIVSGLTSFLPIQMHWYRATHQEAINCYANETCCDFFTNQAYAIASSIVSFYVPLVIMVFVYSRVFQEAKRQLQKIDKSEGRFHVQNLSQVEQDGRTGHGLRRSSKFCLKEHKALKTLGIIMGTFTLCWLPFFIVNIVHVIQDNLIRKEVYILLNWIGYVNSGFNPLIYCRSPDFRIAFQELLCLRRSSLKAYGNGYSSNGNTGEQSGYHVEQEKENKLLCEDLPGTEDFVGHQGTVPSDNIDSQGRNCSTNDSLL
rCAG RNA binder: binds r(CAG) RNA repeats; r(CAG) RNA repeat, TO-PRO-1 dye displacement fluorescence; inhibition, % at 3 µM; 1.3% of 370,000 active;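 active = inhibition above the plate cutoff, the mean of all test compounds on that plate plus 3 SD, cut at about 35% in these data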;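 note: 0% = DMSO alone and 100% = 100 µM mitoxantrone as full dye displacement; higher means more dye released from RNA so lower well fluorescence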
MPTP block: inhibitors of mitochondrial permeability transition pore. isolated mouse mitochondria, Ca2+ swelling absorbance, 30 min. inhibition, % at 10 µM. 1.4% of 360,000 active. AID 602449;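 active = inhibition of 50% or more, scaled per plate between neutral and stimulator controls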;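 note: 0% = DMSO wells given calcium and 100% = 1 mM EGTA wells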
rCAG bind conf: r(CAG) RNA repeat binding, confirmation; shares compounds with rCAG RNA binder; TO-PRO-1 dye displacement fluorescence; inhibition, % at 3 µM; 70% of 4,300 active;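 active = inhibition above a per-plate cutoff, the mean inhibition of sample wells plus 3 SD, cut at about 35% in these data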;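 note: loss of TO-PRO-1 fluorescence as compound displaces dye from 1x1 AA loop RNA; 0% = DMSO only wells and 100% = 100 µM mitoxantrone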
dCAG dye counter: counter-screen for rCAG RNA binders: DNA CAG dye complex inhibitors | AID 652068 | 94% of 4,300 active | shares compounds with rCAG RNA binder | inhibition, % at 3 µM | d(CAG) DNA oligo TO-PRO-1 dye displacement, fluorescence;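 active = inhibition above its plate's cutoff, the mean test-well inhibition plus 3 SD, cut at about 4.8% in these data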;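 note: 0% = DNA dye mix with DMSO and 100% = 100 µM mitoxantrone; hits displace the dye from DNA and so lower well fluorescence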
DNA CAG DR: counter-screen for rCAG binders: inhibitors of DNA CAG TO-PRO-1 complex | shares compounds with rCAG RNA binder | DNA CAG/GTC duplex TO-PRO-1 dye displacement fluorescence | IC50, µM | 20% of 250 active; in the data active = IC50 below about 10 µM
* = called active by the depositor; i = inactive; · = no result shown.

SMILES	V-ATPase pHluor	Granule exo inh	T cell modulator	B2AR ag	rCAG RNA binder	MPTP block	rCAG bind conf	dCAG dye counter	others
O=C(Nc1ccc(C(=O)N2CCCC2)cc1)Nc1ccc(Cl)cc1Cl	0.8	-0.5	273.0	2.0	-0.1	-2.9	·	·
O=C(NC1=N[C@@]2(C=C3CCCCC3n3c(=O)n(-c4ccccc4)c(=O)n32)[C@H](Cc2ccccc2)N1Cc1ccccc1)c1ccccc1 (stereo partly drawn)	·	·	·	·	56.2*	·	52.5*	20.1*
O=c1c2ccccc2[nH]n1[C@@H](Cc1ccccc1)Cn1cc(-c2ccc(-c3ccccc3)cc2)nn1	·	·	·	·	19.3	·	·	·
Cc1ccc(S(=O)(=O)Nc2nc3ccccc3nc2NCc2ccco2)cc1C	1.0	-2.7	208.1	-8.0	47.0*	2.1	52.7*	19.5*
COC(=O)[C@]12C[C@H](CC(=O)NCCc3ccccc3OC)C(=O)N(Cc3ccc(Cl)cc3Cl)C1=C[C@H](COCc1ccccc1)O[C@@H]2C	·	·	·	·	10.6	·	·	·
O=C(O)c1cccc(N/N=C/C2=C(Cl)c3cc(Cl)ccc3SC2)c1	0.6	0.0	·	9.2	34.8*	-4.1	80.0*	49.8*
COc1ccc([C@H]2OC(=O)C[C@H]2C(=O)N2CCCC2)cc1OC	·	·	·	·	-0.2	·	·	·
CC(=O)c1c(C)[nH]c(C(=O)OCC(=O)Nc2cc(S(=O)(=O)N3CCCC3)ccc2Cl)c1C	0.4	-5.9	311.8	-6.4	2.5	22.9	·	·
c1ccc(CCC2CCCCN2Cc2cn[nH]c2-c2cc3ccccc3o2)nc1 (stereo not drawn)	-0.1	2.1	213.4	1.6	-4.6	0.7	·	·
O=S1(=O)c2ccc(Br)cc2OC[C@@H](Cc2ccccc2)N1Cc1cn(Cc2ccc(Cl)cc2)nn1	·	·	·	·	5.9	·	·	·
N=C1/C(=C\c2ccc(-c3cccc(C(=O)O)c3)o2)C(=O)N=C2SC=C(c3ccccc3)N12	0.6	-1.4	356.7	18.6	85.8*	2.5	91.3*	69.9*
O=C(Nc1cc(S(=O)(=O)Nc2ccccc2F)ccc1Cl)c1ccc(F)cc1F	-0.9	13.1	287.6	-0.7	46.6*	-0.4	41.8*	12.6*
COCCN=c1scc(-c2cccs2)n1/N=C/c1ccc(O)c(O)c1O	-4.8	2.0	202.4	28.7	47.6*	8.1	62.4*	30.4*	DNA CAG DR=9.17*
COc1cccc(OC)c1C(=O)NC(=S)Nc1ccc(S(=O)(=O)Nc2nccs2)cc1	-2.6	-0.1	354.4	4.5	59.3*	-0.8	40.0*	15.8*
Cc1ccc(Cl)cc1NC(=O)c1cc(NC(=O)CCCC(=O)O)ccc1N1CCCCC1	-0.3	13.8	299.9	12.1	51.1*	1.3	55.8*	18.2*
COc1ccc(NC(=O)C(=O)NCC(c2ccco2)N2CCc3ccccc32)cc1 (stereo not drawn)	-2.7	-8.8	202.8	-4.7	·	2.9	·	·
CCN(CC)S(=O)(=O)c1ccc(NS(=O)(=O)c2ccc(OC)c([N+](=O)[O-])c2)cc1	2.6	-1.8	428.4	6.0	42.5*	1.5	18.4	3.9
Cc1c([N+](=O)[O-])cc(S(=O)(=O)Nc2ccc(-c3ccc(N4CCCC4)nn3)cc2)cc1[N+](=O)[O-]	-0.7	-0.1	276.9	13.2	56.2*	0.5	65.2*	27.7*
Cc1cc(/C=C2\C(=N)N3N=C(c4ccco4)SC3=NC2=O)c(C)n1Cc1ccccc1	0.7	1.4	223.7	1.5	59.1*	45.9	68.7*	30.2*	DNA CAG DR=i
COc1ccc2c(c1)CO[C@H]([C@H](O)CO)[C@H]2/C=C/c1ccccc1	·	·	·	·	3.5	·	·	·
CCCCN(C)S(=O)(=O)c1ccc(C(=O)Nc2nnc(-c3ccco3)o2)cc1	2.5	0.2	185.7	-0.6	37.2*	2.0	27.0	8.2*
COCCN1C(=O)N[C@@H](c2cccc(C(F)(F)F)c2)[C@@H](C(=O)OC)[C@H]1C	2.2	-9.1	538.4	3.0	-3.9	-0.1	·	·
CCOC(=O)c1c(C)n(S(=O)(=O)c2ccc(C)cc2)c2ccc(O)c(C(=O)O)c12	4.9	3.5	208.6	9.9	65.9*	0.7	64.1*	27.4*
S=C(Nc1ccccc1Oc1ccccc1)NC1CCCC1	1.8	-28.4	197.5	-0.6	-2.3	0.0	·	·
CC1CCN(c2nc(-c3cccnc3)nc3scc(-c4ccccc4)c23)CC1	-0.7	8.0	188.1	-10.9	1.0	5.7	·	·
SMILES	V-ATPase pHluor	Granule exo inh	T cell modulator	B2AR ag	rCAG RNA binder	MPTP block	rCAG bind conf	dCAG dye counter	others
O=C(NN=Cc1c(O)ccc2ccccc12)c1ccc2c(c1)OCO2	-3.3	-4.1	415.9	8.7	8.0	20.6	·	·
CCCCNC(=O)C[C@H]1C[C@@]2(C(=O)OC)C(=C[C@H](C3CCCC3)O[C@@H]2C)N(Cc2cccc3ccccc23)C1=O	·	·	·	·	7.2	·	·	·
CCNc1ccc(Br)cc(C(=O)/C=C/c2ccccc2Cl)c1=O	-1.7	0.4	368.3	-95.6	46.4*	4.7	34.2	14.9*
O=C(N/N=C/c1ccccc1C(=O)O)c1cc(-c2ccc3c4c(cccc24)CC3)n[nH]1	-1.3	2.0	750.4	4.2	58.2*	-3.2	62.4*	23.7*
Cc1sc2nc(SCc3ccc(C(=O)O)cc3)n(Cc3ccco3)c(=O)c2c1C	-2.8	8.0	134.8	0.4	54.6*	3.7	57.5*	20.0*
CCN(CC)S(=O)(=O)c1cccc(S(=O)(=O)N2CCCCC2)c1	-2.7	-0.3	385.3	-2.6	-1.7	-0.1	·	·
COc1ccc(NS(=O)(=O)c2cccc(C(=O)Nc3ccccc3C(=O)O)c2)cc1	-0.8	5.4	216.7	-2.2	66.4*	1.2	51.9*	19.8*
COc1ccc(-n2cccc2/C=C2/NC(=O)N(c3cccc(Cl)c3)C2=O)cc1	1.7	2.6	417.4	8.3	12.2	0.7	·	·
CCc1nc(SCc2ccc(Br)cc2)n[nH]1	0.0	-6.9	242.9	-19.8	1.0	-0.5	·	·
CN1C(=O)C[C@@](C#N)(C(=O)NCc2ccc3c(c2)OCO3)[C@H]1c1ccccc1	·	·	·	·	-0.6	·	·	·
Cc1ccccc1C(=O)NNc1ccc([N+](=O)[O-])cc1	-3.5	-1.5	387.5	-6.3	1.2	0.6	·	·
O=C(CN1C(=O)C2(OCCCO2)c2ccccc21)NCc1ccccc1Cl	·	·	·	·	-0.6	·	·	·
Cc1ccc(F)c(S(=O)(=O)NC(=O)C2(C)CCN2C(=O)Cc2ccc(-c3ccccc3)cc2)c1 (stereo not drawn)	·	-7.7	·	·	60.1*	0.2	55.1*	18.2*
